ChEMBL document CHEMBL1126609, “5-HT3 receptor antagonists. 2. 4-Hydroxy-3-quinolinecarboxylic acid derivatives” (J Med Chem, 1993)
pKi: −log10 of the molar value.

Key:
[1] = target: T1, Serotonin 3 (5-HT3) receptor (Rattus norvegicus, UniProt P35563+Q9JJ16); test: Binding affinity against radioligand [3H]quipazine labeled 5-hydroxytryptamine 3 receptor sites in neuroblastoma-glioma (NG108-15) cells.
T1 sequence (P35563 whole entry): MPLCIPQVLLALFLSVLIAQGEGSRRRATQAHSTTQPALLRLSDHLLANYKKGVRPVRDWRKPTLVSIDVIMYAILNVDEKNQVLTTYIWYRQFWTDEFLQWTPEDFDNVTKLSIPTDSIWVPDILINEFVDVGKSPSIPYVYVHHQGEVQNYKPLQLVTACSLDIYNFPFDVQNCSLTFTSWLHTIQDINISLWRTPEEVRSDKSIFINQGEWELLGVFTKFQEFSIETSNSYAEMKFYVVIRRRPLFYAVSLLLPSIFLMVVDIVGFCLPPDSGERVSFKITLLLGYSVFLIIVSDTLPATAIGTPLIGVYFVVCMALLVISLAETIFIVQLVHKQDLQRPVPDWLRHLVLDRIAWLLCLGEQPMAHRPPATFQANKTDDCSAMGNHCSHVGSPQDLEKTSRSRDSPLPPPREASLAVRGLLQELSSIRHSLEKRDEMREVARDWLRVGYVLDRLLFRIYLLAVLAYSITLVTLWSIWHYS
T1 sequence (Q9JJ16 whole entry): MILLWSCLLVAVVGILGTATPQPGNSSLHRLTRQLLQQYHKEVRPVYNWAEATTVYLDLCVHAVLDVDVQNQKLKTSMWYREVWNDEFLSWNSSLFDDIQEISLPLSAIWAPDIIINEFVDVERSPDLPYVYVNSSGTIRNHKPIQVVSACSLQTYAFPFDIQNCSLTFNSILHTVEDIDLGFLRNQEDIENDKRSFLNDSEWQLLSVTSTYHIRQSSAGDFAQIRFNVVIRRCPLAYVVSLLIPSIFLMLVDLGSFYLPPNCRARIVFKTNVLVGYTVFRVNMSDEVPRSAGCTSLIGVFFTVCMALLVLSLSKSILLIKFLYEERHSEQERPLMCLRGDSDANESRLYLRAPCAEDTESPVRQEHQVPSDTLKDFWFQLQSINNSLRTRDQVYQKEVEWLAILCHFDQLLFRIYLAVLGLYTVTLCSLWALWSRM

[2] = target: Serotonin 3 (5-HT3) receptor (Rattus norvegicus) (UniProt P35563+Q9JJ16); test: In vivo inhibitory concentration after 5 minutes against 5-hydroxytryptamine 3 receptor induced bradycardia [bezold-jarisch (B-J) reflex test] in rat by intravenous administration; assay type: functional, organism-based
Procedure, shortened: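 Compounds given iv. The 5-HT-induced bradycardia (Bezold–Jarisch reflex) was measured at 5 min. ED50 is the dose reducing the bradycardia by 50%, from four determinations.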

[3] = system: Canis familiaris; test: Mean percentage increase emetic latency in dog after an intravenous administration of 1 mg/kg of drug (when dogs did not vomit, 360 min); assay type: functional, Canis lupus familiaris
Procedure, shortened: (§1)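 Adult male fasted beagle dogs (9-15 kg), fed on the day of the experiment; test drug given iv 30 min before cisplatin (3 mg/kg, iv, dissolved by sonication in saline). Dogs were monitored for 6 h. Emesis was defined as productive regurgitation of stomach contents.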

[4] = system: Canis familiaris; test: Mean percentage reduction due to cisplatin-induced emetic episodes in dog after an intravenous administration of 0.1 mg/kg of drug; assay type: functional, Canis lupus familiaris
Procedure, shortened: (§2)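 Adult male fasted beagle dogs (9-15 kg) received test drug iv 30 min before cisplatin (3 mg/kg, iv, in saline) and were monitored for 6 h. Episodes were counted as productive regurgitation of stomach contents. Percent reduction is versus the control group (n = 7); n = 2-4 dogs per dose.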

[5] = system: Canis familiaris; test: Mean percentage reduction due to cisplatin-induced emetic episodes in dog after an intravenous administration of 0.3 mg/kg of drug; assay type: functional, Canis lupus familiaris; procedure, shortened: as §2
[6] = system: Canis familiaris; test: Mean percentage increase emetic latency in dog after an intravenous administration of 0.1 mg/kg of drug; assay type: functional, Canis lupus familiaris; procedure, shortened: as §1
[7] = system: Canis familiaris; test: Mean percentage reduction due to cisplatin-induced emetic episodes in dog after an intravenous administration of 1 mg/kg of drug; assay type: functional, Canis lupus familiaris; procedure, shortened: as §2
[8] = system: Canis familiaris; test: Mean percentage increase emetic latency in dog after an intravenous administration of 0.3 mg/kg of drug; assay type: functional, Canis lupus familiaris; procedure, shortened: as §1
[9] = system: Canis familiaris; test: Mean percentage increase emetic latency in dog after an peroral administration of 0.1 mg/kg of drug; assay type: functional, Canis lupus familiaris; conditions: route oral
Procedure, shortened: (§3)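 Adult male fasted beagles (9–15 kg) received drug 30 min (iv) or 60 min (po) before cisplatin 3 mg/kg iv, dissolved by sonication in saline. Dogs were then observed 6 h, with emesis defined as productive regurgitation. Episode counts and latency were compared with controls (n = 7), using 2–4 dogs per dose. Dogs that never vomited were assigned 360 min latency.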

[10] = system: Canis familiaris; test: Mean percentage reduction due to cisplatin-induced emetic episodes in dog after an peroral administration of 0.1 mg/kg of drug; assay type: functional, Canis lupus familiaris; conditions: route oral; procedure, shortened: as §3
[11] = system: Canis familiaris; test: Mean percentage reduction due to cisplatin-induced emetic episodes in dog after an intravenous administration of 0.03 mg/kg of drug; assay type: functional, Canis lupus familiaris; procedure, shortened: as §3
[12] = system: Canis familiaris; test: Mean percentage increase emetic latency in dog after an intravenous administration of 0.03 mg/kg of drug; assay type: functional, Canis lupus familiaris; procedure, shortened: as §3
[13] = system: Canis familiaris; test: Mean percentage increase emetic latency in dog after an peroral administration of 1.0 mg/kg of drug; assay type: functional, Canis lupus familiaris; conditions: route oral; procedure, shortened: as §3
[14] = system: Canis familiaris; test: Mean percentage reduction due to cisplatin-induced emetic episodes in dog after an intravenous administration of 0.01 mg/kg of drug; assay type: functional, Canis lupus familiaris; procedure, shortened: as §3
[15] = system: Canis familiaris; test: Mean percentage increase emetic latency in dog after an intravenous administration of 0.3 mg/kg of drug (when dogs did not vomit,360min); assay type: functional, Canis lupus familiaris; procedure, shortened: as §3
[16] = system: Canis familiaris; test: Mean percentage increase emetic latency in dog after an intravenous administration of 0.01 mg/kg of drug; assay type: functional, Canis lupus familiaris; procedure, shortened: as §3
[17] = system: Canis familiaris; test: Mean percentage reduction due to cisplatin-induced emetic episodes in dog after an peroral administration of 1.0 mg/kg of drug; assay type: functional, Canis lupus familiaris; conditions: route oral; procedure, shortened: as §3

Compound	pKi [1]	ED50 [2]	other results
CCCCn1c(=O)c(C(=O)OC2CC3CCC(C2)N3C)c(O)c2cccnc21 (stereo not drawn)	< 7.00	–	–
CN1C2CCC1CC(NC(=O)c1c(O)c3cccnc3n(-c3ccccc3)c1=O)C2 (stereo not drawn)	7.85	–	–
CN1C2CCC1CC(OC(=O)c1cnc3ccccc3c1O)C2 (stereo not drawn)	8.21	0.0017 mg/kg	–
CN1C2CCC1CC(NC(=O)c1cnc3ccccc3c1Cl)C2 (stereo not drawn)	7.07	–	–
Cc1nc2ccccc2c(O)c1C(=O)OC1CC2CCC(C1)N2C (stereo not drawn)	7.24	–	–
CCCCn1c(=O)c(C(=O)NC2CC3CCC(C2)N3C)c(O)c2ccccc21 (stereo not drawn)	9.32	0.29 mg/kg	–
CN1C2CCC1CC(NC(=O)c1c(O)c3ccccc3[nH]c1=O)C2 (stereo not drawn)	8.12	–	–
CN1C2CCC1CC(NC(=O)c1cnc3ccccc3c1O)C2 (stereo in doubt; 6h)	7.00	–	–
CN1C2CCC1CC(NC(=O)c1c(O)nc3ccccc3c1O)C2 (stereo not drawn)	–	0.22 mg/kg	–
Cc1nccn1CC1CCc2c(c3ccccc3n2C)C1=O (stereo not drawn) [ONDANSETRON]	–	0.021 mg/kg	Increase [3]: >284%; Reduction [4]: 18%; Reduction [5]: 61%; Increase [6]: 33%; Reduction [7]: 100%; Increase [8]: 115%
CN1C2CCCC1CC(NC(=O)c1nn(C)c3ccccc13)C2 (stereo not drawn)	–	0.019 mg/kg	–
CN1C2CCC1CC(OC(=O)c1cnc3ccccc3c1)C2 (stereo not drawn)	7.17	0.37 mg/kg	–
Cc1ccc2c(O)c(C(=O)OC3CC4CCC(C3)N4C)cnc2n1 (stereo not drawn)	< 7.00	–	–
Cc1ccc2c(O)c(C(=O)NC3CC4CCC(C3)N4C)cnc2n1 (stereo not drawn)	< 7.00	–	–
CCCCn1c(=O)c(C(=O)OC2CC3CCC(C2)N3C)c(O)c2ccccc21 (stereo not drawn)	< 7.00	–	–
CN1C2CCCC1CC(NC(=O)c1cnc3ccccc3c1O)C2 (stereo not drawn)	7.52	–	–
CCCCn1c(=O)c(C(=O)NC2CC3CCC(C2)N3C)c(O)c2cccnc21 (stereo not drawn)	8.19	> 0.1 mg/kg	–
Cc1nc2ccccc2c(O)c1C(=O)NC1CC2CCC(C1)N2C (stereo not drawn)	8.14	0.015 mg/kg	–
CN1C2CCC1CC(OC(=O)c1c(O)c3cccnc3n(-c3ccccc3)c1=O)C2 (stereo not drawn)	< 7.00	–	–
CN1C2CCC1CC(NC(=O)c1cnc3ccccc3c1)C2 (stereo not drawn)	< 7.00	–	–
O=C(NC1CCN2CCCC1C2)c1cnc2ccccc2c1O (stereo not drawn)	7.74	–	–
CN1C2CCC1CC(NC(=O)c1cnc3ccccc3c1O)C2 (stereo in doubt; 6f)	8.82	–	Increase [9]: 32%; Reduction [10]: 64%; Reduction [4]: 80%; Reduction [11]: 54%; Reduction [5]: 100%; Increase [6]: 116%; Increase [12]: 23%; Increase [13]: 142%; Reduction [14]: 44%; Increase [15]: >284%; Increase [16]: 14%; Increase [17]: 88%
CN1C2CCC1CC(NC(=O)c1cnc3ccccc3c1N)C2 (stereo not drawn)	< 7.00	–	–
CN1C2CCC1CC(NC(=O)c1c(O)c3ccccc3n(-c3ccccc3)c1=O)C2 (stereo not drawn)	8.85	0.073 mg/kg	–
